According to ChEMBL document CHEMBL1148012, “Synthesis, inhibition and binding of simple non-nitrogen inhibitors of monoamine transporters” (Bioorg Med Chem, 2007):

Assays:
[1] = molecular target: T1, Sodium-dependent dopamine transporter (Homo sapiens, UniProt Q01959); experiment: Displacement of [125I]RTI55 from human DAT expressed in COS1 cell membrane; format: cell membranes, COS-1
Method in brief: (§1)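 Membranes from COS-1 cells stably transfected with hDAT or hSERT (pIRES, blasticidin selection), homogenised and washed, resuspended in PBSCM. Filtration onto PEI-soaked GF/B filters, scintillation counting.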

[2] = molecular target: T2, Sodium-dependent serotonin transporter (Homo sapiens, UniProt P31645); experiment: Displacement of [125I]RTI55 from human SERT expressed in COS1 cell membrane; format: cell membranes, COS-1; method in brief: as §1
[3] = molecular target: T3, Sodium-dependent noradrenaline transporter (Homo sapiens, UniProt P23975); experiment: Displacement of [125I]RTI55 from human NET expressed in COS1 cell membrane; format: cell membranes, COS-1
[4] = molecular target: T1, Sodium-dependent dopamine transporter; experiment: Inhibition of [3H]DA uptake in human DAT expressed in COS1 cell membrane; format: functional, cell-based, COS-1
Method in brief: (§2)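 Intact COS-1 cells stably expressing hDAT, grown two days at 37 °C, washed in PBSCM pH 7.4. Drug dilutions preincubated 30 min, then 30–100 nM [3H]DA added with drug. Uptake 10 min at 20 °C, stopped by aspiration and washing. Accumulated radioactivity counted after solubilising cells in scintillant. IC50 determined.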

[5] = molecular target: T2, Sodium-dependent serotonin transporter; experiment: Inhibition of [3H]SER uptake in human SERT expressed in COS1 cell membrane; format: functional, cell-based, COS-1
Method in brief: as §2, with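 “hSERT,” for “hDAT,”, “[3H]5-HT” for “[3H]DA”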

[6] = molecular target: T3, Sodium-dependent noradrenaline transporter; experiment: Inhibition of [3H]DA uptake in human NET expressed in COS1 cell membrane; format: functional, cell-based, COS-1

T2 sequence (P31645 whole entry): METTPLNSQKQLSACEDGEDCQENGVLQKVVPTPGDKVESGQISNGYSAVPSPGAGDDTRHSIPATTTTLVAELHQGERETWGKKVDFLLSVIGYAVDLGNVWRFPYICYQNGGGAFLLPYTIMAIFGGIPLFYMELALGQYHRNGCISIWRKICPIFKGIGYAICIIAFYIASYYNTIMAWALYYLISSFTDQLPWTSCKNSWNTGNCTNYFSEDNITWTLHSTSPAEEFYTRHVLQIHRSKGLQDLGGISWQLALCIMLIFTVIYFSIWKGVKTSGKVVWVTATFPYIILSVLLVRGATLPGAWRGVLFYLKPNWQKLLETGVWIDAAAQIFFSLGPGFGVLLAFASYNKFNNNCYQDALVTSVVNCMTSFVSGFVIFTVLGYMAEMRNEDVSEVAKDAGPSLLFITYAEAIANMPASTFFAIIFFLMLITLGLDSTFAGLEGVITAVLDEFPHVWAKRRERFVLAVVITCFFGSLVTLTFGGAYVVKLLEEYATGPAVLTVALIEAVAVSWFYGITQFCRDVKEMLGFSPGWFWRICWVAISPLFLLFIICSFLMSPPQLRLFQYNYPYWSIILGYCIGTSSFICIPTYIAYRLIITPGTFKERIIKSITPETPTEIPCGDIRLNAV
T3 sequence (P23975 whole entry): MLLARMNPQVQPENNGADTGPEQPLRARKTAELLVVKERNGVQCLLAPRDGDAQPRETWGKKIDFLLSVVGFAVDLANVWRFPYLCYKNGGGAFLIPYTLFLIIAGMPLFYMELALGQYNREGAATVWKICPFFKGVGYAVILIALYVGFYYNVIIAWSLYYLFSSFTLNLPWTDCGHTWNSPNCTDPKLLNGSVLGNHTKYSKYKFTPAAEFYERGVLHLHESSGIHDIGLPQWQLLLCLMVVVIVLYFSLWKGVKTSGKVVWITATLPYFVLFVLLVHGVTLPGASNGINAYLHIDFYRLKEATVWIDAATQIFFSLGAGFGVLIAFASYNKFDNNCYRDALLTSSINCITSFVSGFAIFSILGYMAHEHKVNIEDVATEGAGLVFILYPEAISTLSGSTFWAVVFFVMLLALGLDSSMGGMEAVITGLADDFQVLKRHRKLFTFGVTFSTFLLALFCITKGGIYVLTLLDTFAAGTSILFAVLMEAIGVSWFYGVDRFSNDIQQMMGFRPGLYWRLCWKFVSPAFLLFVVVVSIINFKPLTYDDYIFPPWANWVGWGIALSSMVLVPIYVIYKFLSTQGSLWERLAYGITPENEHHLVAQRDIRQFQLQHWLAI
T1 sequence (Q01959 whole entry): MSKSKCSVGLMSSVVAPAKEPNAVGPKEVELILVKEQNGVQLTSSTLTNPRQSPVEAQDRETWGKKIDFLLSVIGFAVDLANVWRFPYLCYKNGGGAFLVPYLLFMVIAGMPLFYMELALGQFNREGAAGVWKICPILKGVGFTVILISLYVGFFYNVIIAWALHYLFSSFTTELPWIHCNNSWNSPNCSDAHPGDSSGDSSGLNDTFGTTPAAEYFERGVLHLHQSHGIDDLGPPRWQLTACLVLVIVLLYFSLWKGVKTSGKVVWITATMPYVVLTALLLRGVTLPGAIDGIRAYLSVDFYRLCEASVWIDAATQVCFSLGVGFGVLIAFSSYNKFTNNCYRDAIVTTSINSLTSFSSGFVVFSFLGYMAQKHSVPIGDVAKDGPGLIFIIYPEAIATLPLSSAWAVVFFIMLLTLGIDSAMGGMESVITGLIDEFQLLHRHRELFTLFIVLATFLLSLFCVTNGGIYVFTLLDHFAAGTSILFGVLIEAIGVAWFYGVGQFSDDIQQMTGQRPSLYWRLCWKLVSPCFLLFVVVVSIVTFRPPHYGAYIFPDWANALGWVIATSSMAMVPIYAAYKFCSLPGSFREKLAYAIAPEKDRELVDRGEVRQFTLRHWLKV

Compound | Ki [1] | Ki [2] | Ki [3] | Ki [4] | Ki [5] | Ki [6]
COC(=O)[C@@H]1CCCC[C@@H]1c1ccc(C(C)(C)C)cc1 | 766 µM | 9120 µM | 675 µM | – | – | –
COC(=O)[C@@H]1CCCC[C@@H]1c1ccccc1 | 975 µM | 1510 µM | 1360 µM | – | – | –
COC(=O)[C@@H]1CCCC[C@@H]1c1ccc(C(F)(F)F)cc1 | 222 µM | 185 µM | 439 µM | – | – | –
COC(=O)C1=C(c2cccc(Cl)c2)CCCCC1 | 22 µM | 463 µM | 85 µM | 3.78 µM | – | –
COC(=O)[C@@H]1CN(C)CC[C@@H]1c1ccc(I)cc1 (racemic) | 0.323 µM | 0.287 µM | 0.855 µM | – | – | –
COC(=O)C1=C(c2ccc(C(C)=O)cc2)CCC1 | 335 µM | 296 µM | 240 µM | 49 µM | 1160 µM | 646 µM
COC(=O)[C@H]1[C@@H](c2ccc(I)cc2)C[C@H]2CC[C@@H]1N2C [IODINE 2BETA-CARBOMETHOXY-3BETA-(4 IODOPHENYL)-TROPANE] | 0.004 µM | 0.006 µM | 0.034 µM | 0.009 µM | 0.004 µM | 0.01 µM
COC(=O)C1=C(c2ccc(OC(F)(F)F)cc2)CCCC1 | 1660 µM | 4680 µM | 2540 µM | – | – | –
COC(=O)C1=C(c2ccc(C(C)(C)C)cc2)CCCC1 | 605 µM | 2250 µM | 1100 µM | – | – | –
COC(=O)[C@@H]1CCCCC[C@@H]1c1ccc(-c2ccccc2)cc1 | 313 µM | 73 µM | 51 µM | – | – | –
COC(=O)C1=C(c2cccc(Cl)c2)CCCC1 | 22 µM | 1180 µM | 339 µM | 26 µM | – | 871 µM
COC(=O)C1=C(c2ccc([N+](=O)[O-])cc2)CCC1 | 6.54 µM | 1140 µM | 111 µM | – | – | –
COC(=O)C1=C(c2ccc3ccccc3c2)CCCC1 | 12 µM | 109 µM | 81 µM | 1.5 µM | – | 10 µM
COC(=O)C1=C(c2ccc(-c3ccccc3)cc2)CCCCC1 | 2 µM | 32 µM | 13 µM | 0.81 µM | – | 3.9 µM
COC(=O)C1=C(c2ccc(OC(F)(F)F)cc2)CCC1 | 2650 µM | 3800 µM | 2880 µM | – | – | –
COC(=O)c1ccccc1-c1ccc2ccccc2c1 | 4.06 µM | 620 µM | 46.7 µM | – | – | –
COC(=O)[C@@H]1CCCC[C@@H]1c1ccc(OC(F)(F)F)cc1 | 1180 µM | 605 µM | 719 µM | – | – | –
COC(=O)C1=C(c2ccc(Cl)cc2)CCCCC1 | 15 µM | 706 µM | 84 µM | 2.2 µM | – | 20 µM
COC(=O)[C@@H]1CN(C)CC[C@@H]1c1ccccc1 (racemic) | 8.51 µM | 27 µM | 35.2 µM | – | – | –
COC(=O)C1=C(c2cccc(C(F)(F)F)c2)CCCC1 | 1050 µM | 5020 µM | 2110 µM | – | – | –
COC(=O)[C@@H]1CN(C)CC[C@H]1c1ccccc1 (racemic) | 17.4 µM | 46.7 µM | 36.3 µM | – | – | –
COC(=O)C1=C(c2ccc(Cl)cc2)CCC1 | 18 µM | 2840 µM | 420 µM | 2.1 µM | – | 178 µM
COC(=O)C1=C(c2ccc(-c3ccccc3)cc2)CCCC1 | 264 µM | 841 µM | 215 µM | – | – | –
COC(=O)[C@@H]1CCCC[C@@H]1c1cccc(C(F)(F)F)c1 | 569 µM | 1910 µM | 991 µM | – | – | –
COC(=O)[C@@H]1CN(C)CC[C@H]1c1ccc(I)cc1 (racemic) | 1.25 µM | 2.81 µM | 2.3 µM | – | – | –

Compound | Ki [1] | Ki [2] | Ki [3] | Ki [4] | Ki [5] | Ki [6]
COC(=O)C1=C(c2ccc(Cl)c(Cl)c2)CCC1 | 1.9 µM | 785 µM | 11 µM | 5.5 µM | – | 28 µM
COC(=O)[C@@H]1CN(C)CC[C@@H]1c1ccc(Cl)c(Cl)c1 (stereo in doubt; 3a) | 0.322 µM | – | 3.91 µM | – | – | –
COC(=O)C1=C(c2ccc(S(C)(=O)=O)cc2)CCC1 | – | 3390 µM | – | – | – | –
COC(=O)C1=C(c2ccc(Cl)c(Cl)c2)CCCCC1 | 1.36 µM | 149 µM | 15 µM | 0.515 µM | – | 4.72 µM
CCOC(=O)C1=C(c2cccc([N+](=O)[O-])c2)CCNC1 | 20.6 µM | 3 µM | 10 µM | – | – | –
COC(=O)C1=C(c2ccccc2)CCCC1 | 630 µM | 668 µM | 2500 µM | – | – | –
COC(=O)[C@@H]1CCCC[C@@H]1c1ccc(-c2ccccc2)cc1 | 830 µM | 390 µM | 658 µM | – | – | –
COC(=O)C1=C(c2cccc(Cl)c2)CCC1 | 34 µM | 2240 µM | 470 µM | 3.3 µM | – | 285 µM
COC(=O)C1=C(c2ccc(C(C)(C)C)cc2)CCCCC1 | 884 µM | 1040 µM | 62 µM | – | – | –
COC(=O)C1=C(c2cccc(N)c2)CCC1 | 875 µM | 1950 µM | 1320 µM | 121 µM | 2900 µM | 247 µM
COC(=O)C1=C(c2cccc([N+](=O)[O-])c2)CCCC1 | 239 µM | 28.7 µM | 121 µM | – | – | –
COC(=O)C1=C(c2ccc3ccccc3c2)CCCCC1 | 392 µM | 532 µM | 68 µM | – | – | –
COC(=O)C1=C(c2ccc(C(F)(F)F)cc2)CCCC1 | 590 µM | 4710 µM | 2020 µM | – | – | –
COC(=O)[C@@H]1CN(C)CC[C@@H]1c1ccc(Cl)c(Cl)c1 (stereo in doubt) | 59.4 µM | – | 41.6 µM | – | – | –
COC(=O)[C@@H]1CCCCC[C@@H]1c1ccc(C(C)(C)C)cc1 | 1140 µM | 1800 µM | 94 µM | – | – | –
C/C=C/C1=C(c2ccc(Cl)c(Cl)c2)CCCC1 | 11 µM | 381 µM | 255 µM | 42 µM | – | –
COC(=O)C1=C(c2ccc(O)cc2)CCCC1 | 231 µM | 573 µM | 675 µM | – | – | 499 µM
CCOC(=O)C1=C(c2ccc(Cl)c(Cl)c2)CCNC1 | 0.922 µM | 0.217 µM | 2.5 µM | – | – | –
CCOC(=O)C1=C(c2ccc3ccccc3c2)CCNC1 | 0.079 µM | 0.44 µM | 0.268 µM | – | – | –
COC(=O)C1=C(c2ccc(Cl)c(Cl)c2)CCCC1 | 2.1 µM | 228 µM | 14 µM | 0.625 µM | – | 4.9 µM
COC(=O)C1=C(c2ccc(C(C)(C)C)cc2)CCC1 | 302 µM | 1460 µM | 789 µM | – | – | –
COC(=O)C1=C(c2ccc3ccccc3c2)CCC1 | 4.1 µM | 417 µM | 39 µM | 7 µM | – | 26 µM
COC(=O)C1=C(c2ccc(Cl)cc2)CCCC1 | 85 µM | 1860 µM | 993 µM | 0.589 µM | – | 314 µM
COC(=O)C1=C(c2ccc(OC)cc2)CCC1 | 140 µM | 2690 µM | 550 µM | 6.3 µM | – | 1390 µM
